Source: ChEMBL document CHEMBL1159012, “Anti-aids agents, 6. Salaspermic acid, an anti-HIV principle from Tripterygium wilfordii, and the structure-activity correlation with its related compounds” (J Nat Prod, 1992)
Values after ≈ are worked out from the molar mass of the structure shown. Active and inactive are the calls of the source. No cut-off for these calls is given here.

Assays:
[1] = system: Human immunodeficiency virus 1; test: Antiviral activity against HIV 3B infected human H9 cells assessed as inhibition of p24 antigen release; format: functional; conditions: Human immunodeficiency virus 1, 3B, read-out: ED50 (the source's name)
Summary of the method: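 H9 lymphocytes (3.5×10^6 cells/ml) exposed to HIV-1 HTLV-IIIB at 0.01-0.1 TCID50/cell for 1 h at 37°, then washed and resuspended at 4×10^5 cells/ml. Mixed with an equal volume of compound diluted in medium and cultured 3 days at 37°. Virus released into the medium measured by p24 antigen capture. EC50 read graphically from a plot of % inhibition versus concentration.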

H9 = test: Cytotoxicity against human H9 cells; format: cell-based
Summary of the method: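 Uninfected H9 lymphocytes were handled in parallel with the infected cultures: 1 h mock exposure at 37°, washing, resuspension at 4×10^5 cells/ml, and 3 days at 37° with an equal volume of compound diluted in medium. Cell density was counted with a Coulter counter. IC50 was read graphically from a plot of % inhibition versus concentration.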

[2] = target: T1, Human immunodeficiency virus type 1 reverse transcriptase (Human immunodeficiency virus 1, UniProt Q72547); test: Inhibition of HIV1 recombinant reverse transcriptase expressed in Escherichia coli using poly(dC)-oligo(dG) template
[3] = target: Human immunodeficiency virus type 1 reverse transcriptase (Human immunodeficiency virus 1) (UniProt Q72547); test: Inhibition of HIV1 recombinant reverse transcriptase expressed in Escherichia coli using poly(rU)-oligo(dA) template at 100 ug/ml
[4] = target: Human immunodeficiency virus type 1 reverse transcriptase (Human immunodeficiency virus 1) (UniProt Q72547); test: Inhibition of HIV1 recombinant reverse transcriptase expressed in Escherichia coli using poly(rG)-oligo(dC) template at 100 ug/ml
[5] = target: Human immunodeficiency virus type 1 reverse transcriptase (Human immunodeficiency virus 1) (UniProt Q72547); test: Inhibition of DNA polymerase activity of HIV1 recombinant reverse transcriptase
Summary of the method: (§1)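 Reverse transcriptase purified from E. coli expressing it: HIV-1 from JM109 carrying pKRT2, HIV-2 from a strain bearing pASRT2. HIV-2 enzyme was run with poly(rC)·oligo(dG). EC50 values were reported.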

[6] = target: Human immunodeficiency virus type 1 reverse transcriptase (Human immunodeficiency virus 1) (UniProt Q72547); test: Inhibition of RNAse activity of HIV1 recombinant reverse transcriptase using poly(dT).[3H]poly(rA) template at 100 ug/ml
Summary of the method: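 The RNase H activity of purified HIV-1 reverse transcriptase, expressed in E. coli JM109/pKRT2, was assayed with poly(dT)·[3H]poly(rA) as substrate. Compound was tested at 100 µg/ml.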

[7] = Inhibition of HIV2 reverse transcriptase using poly(rC)-oligo(dG) template; parameters: species or system Human immunodeficiency virus 2; summary of the method: as §1
[8] = target: T1, Human immunodeficiency virus type 1 reverse transcriptase; test: Inhibition of HIV1 recombinant reverse transcriptase expressed in Escherichia coli using poly(rA)-oligo(dT) template
[9] = target: T1, Human immunodeficiency virus type 1 reverse transcriptase; test: Inhibition of HIV1 recombinant reverse transcriptase expressed in Escherichia coli using poly(rC)-oligo(dG) template
[10] = target: T1, Human immunodeficiency virus type 1 reverse transcriptase; test: Inhibition of HIV1 recombinant reverse transcriptase expressed in Escherichia coli using poly(rU)-oligo(dA) template
[11] = target: T1, Human immunodeficiency virus type 1 reverse transcriptase; test: Inhibition of HIV1 recombinant reverse transcriptase expressed in Escherichia coli using poly(rG)-oligo(dC) template

| Structure (SMILES) | EC50 [1] | IC50 (H9) | also measured |
| --- | --- | --- | --- |
| C[C@@H]1[C@@]23CC[C@H]4[C@@](C)(CC[C@@]5(C)[C@@H]6C[C@](C)(C(=O)O)CC[C@]6(C)CC[C@]45C)[C@@H]2C[C@@H](O)[C@@]1(O)OC3 | 103 µM | 64 µM |  |
| C[C@H]1C(=O)CC[C@@H]2[C@]1(C)CC[C@H]1[C@@]2(C)CC[C@@]2(C)[C@@H]3CC(C)(C)CC[C@]3(C)[C@H](O)C[C@]12C | 2 µM | 8 µM |  |
| C[C@H]1C(=O)CC[C@H]2[C@]3(C)CC[C@@]4(C)[C@@H]5CC(C)(C)C(=O)C[C@]5(C)C(=O)C[C@]4(C)[C@H]3C[C@@H](O)[C@]12C | > 106 µM | 106 µM |  |
| C[C@H]1C(=O)CC[C@@H]2[C@]1(C)CC[C@H]1[C@@]2(C)CC[C@@]2(C)[C@@H]3CC(C)(C)CC[C@]3(C(=O)O)CC[C@]12C | 15 µM | 22 µM |  |
| C[C@H]1C(=O)CC[C@@H]2[C@]1(C)CC[C@H]1[C@@]2(C)CC[C@@]2(C)[C@@H]3CC(C)(C)CC[C@]3(OO)CC[C@]12C | 38 µM | 38 µM |  |
| C[C@H]1C(=O)CC[C@@H]2[C@]1(C)CC[C@H]1[C@@]2(C)CC[C@@]2(C)[C@@H]3CC(C)(C)CC[C@]3(CO)CC[C@]12C [CANOPHYLLOL] | 4 µM | 18 µM |  |
| C[C@@H]1[C@@]23CC[C@H]4[C@@](C)(CC[C@@]5(C)[C@@H]6C[C@](C)(C(=O)O)CC[C@]6(C)CC[C@]45C)[C@@H]2CC[C@@]1(O)OC3 [SALASPERMIC ACID] | 10 µM | 53 µM | EC50 [2]: 159 µM; inhibition [3]: 37%; inhibition [4]: 4%; Activity [5]: Active; Activity [6]: inactive; EC50 [7]: 100 mg/L (≈ 212 µM); EC50 [8]: 33.8 µM; EC50 [9]: 31.7 µM; EC50 [10]: > 212 µM; EC50 [11]: > 212 µM |

Continued by falling EC50 [1], values first:

| EC50 [1] | Structure (SMILES) | IC50 (H9) | also measured |
| --- | --- | --- | --- |
| 66 µM | C[C@H]1C(=O)CC[C@@H]2[C@]1(C)CC[C@H]1[C@@]2(C)CC[C@@]2(C)[C@@H]3C[C@](C)(C(=O)O)CC[C@]3(C)CC[C@]12C [MAYTENOIC ACID] | 44 µM |  |
| 59 µM | C[C@H]1C(=O)CC[C@@H]2[C@]1(C)CC[C@H]1[C@@]2(C)CC[C@@]2(C)[C@@H]3C[C@@](C)(C(=O)O)CC[C@]3(C)CC[C@]12C | 44 µM |  |
| 13 µM | C[C@H]1C(=O)CC[C@@H]2[C@]1(C)CC[C@H]1[C@@]2(C)CC[C@@]2(C)[C@@H]3C[C@@](C)(CO)CC[C@]3(CO)CC[C@]12C | 20 µM |  |
| 11 µM | C[C@H]1C(=O)CC[C@@H]2[C@]1(C)CC[C@H]1[C@@]2(C)CC[C@@]2(C)[C@@H]3C[C@](C)(CO)CC[C@]3(CO)CC[C@]12C | 15 µM |  |
